Results taken from ChEMBL document CHEMBL4325893, “Synthesis and antibacterial profiles of targeted triclosan derivatives” (2019).
In brackets after ≈: the same amount, converted by molar mass.

Assays:
Klebsiella pneumoniae = assay: Antibacterial activity against Klebsiella pneumoniae ATCC 13883 after 18 hrs; format: functional; conditions: ATCC 13883, 18 h
Summary of the method: (§1)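 Broth microdilution in Nutrient Broth No. 2; stocks in ethanol diluted to 0.01–128 µg/ml (triclosan) or 0.25–256 µg/ml (glycosides). Overnight 37 °C NB2 cultures diluted 1 in 10^4 in saline and added to the dilutions. Incubation at 37 °C with agitation, OD read every 15 min; MIC is the lowest concentration preventing any OD rise after 18 h.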

Staphylococcus aureus [1] = assay: Antibacterial activity against Staphylococcus aureus ATCC 6538P after 18 hrs; format: functional; summary of the method: as §1
Serratia marcescens = assay: Antibacterial activity against Serratia marcescens OCC 217 after 18 hrs; format: functional; conditions: OCC 217, 18 h; summary of the method: as §1
Escherichia coli [2] = assay: Antibacterial activity against Escherichia coli ATCC 11775 after 18 hrs; format: functional; summary of the method: as §1
[3] = Antibacterial activity against Salmonella enterica subspecies enterica serotype Indiana OCC 597 after 18 hrs; format: functional, Salmonella enterica subsp. enterica serovar Indiana; conditions: OCC 597, 18 h; summary of the method: as §1
Klebsiella aerogenes = assay: Antibacterial activity against Enterobacter aerogenes ATCC 13048 after 18 hrs; format: functional; conditions: ATCC 13048, 18 h; summary of the method: as §1
Streptococcus viridans = assay: Antibacterial activity against Streptococcus viridans OCC 234 after 18 hrs; format: functional; conditions: OCC 234, 18 h
Summary of the method: (§2)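 Broth microdilution in Nutrient Broth No. 2. Ethanol stocks were diluted in broth to 0.01–128 µg/ml for triclosan and 0.25–256 µg/ml for glycosides. Overnight 37°C NB2 cultures were diluted 1 in 10^4 in saline and added to the wells. Plates were incubated at 37°C with OD read every 15 min after agitation. MIC was the lowest concentration giving no OD increase at 18 h.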

Cronobacter sakazakii = assay: Antibacterial activity against Cronobacter sakazakii 29544 after 18 hrs; format: functional; conditions: Cronobacter sakazakii, 29544, 18 h; summary of the method: as §1
Staphylococcus aureus [4] = assay: Antibacterial activity against Staphylococcus aureus ATCC 6538 after 18 hrs; format: functional; conditions: ATCC 6538, 18 h; summary of the method: as §1
[5] = Antibacterial activity against Salmonella enterica subspecies enterica serotype Arizonae OCC 706 after 18 hrs; format: functional, Salmonella enterica subsp. enterica serovar Arizonae; conditions: OCC 706, 18 h; summary of the method: as §1
Citrobacter freundii = assay: Antibacterial activity against Citrobacter freundii OCC 851 after 18 hrs; format: functional; conditions: OCC 851, 18 h; summary of the method: as §1
Staphylococcus aureus [6] = assay: Antibacterial activity against Staphylococcus aureus ATCC 25923 after 18 hrs; format: functional; conditions: ATCC 25923, 18 h; summary of the method: as §1
Aeromonas hydrophila = assay: Antibacterial activity against Aeromonas hydrophila OCC 778 after 18 hrs; format: functional; conditions: OCC 778, 18 h; summary of the method: as §1
Escherichia hermannii = assay: Antibacterial activity against Escherichia hermannii 33650 after 18 hrs; format: functional; conditions: Atlantibacter hermannii, 33650, 18 h; summary of the method: as §1
Salmonella typhimurium = assay: Antibacterial activity against Salmonella enterica subspecies enterica serotype typhimurium ATCC 14028 after 18 hrs; format: functional, Salmonella enterica subsp. enterica serovar Typhimurium; conditions: ATCC 14028, 18 h; summary of the method: as §1
Pseudomonas aeruginosa = assay: Antibacterial activity against Pseudomonas aeruginosa ATCC 27853 after 18 hrs; format: functional; conditions: ATCC 27853, 18 h; summary of the method: as §1
[7] = tested on: Staphylococcus saprophyticus; assay: Antibacterial activity against Staphylococcus saprophyticus ATCC 15305 after 18 hrs; format: functional; conditions: ATCC 15305, 18 h; summary of the method: as §2
[8] = Antibacterial activity against Salmonella enterica subspecies enterica serotype Virchow NCTC 5742 after 18 hrs; format: functional, Salmonella enterica subsp. enterica serovar Virchow; conditions: NCTC 5742, 18 h; summary of the method: as §1
Streptococcus pneumoniae = assay: Antibacterial activity against Streptococcus pneumoniae 6305 after 18 hrs; format: functional; conditions: Streptococcus pneumoniae, 6305, 18 h; summary of the method: as §2
Streptococcus pyogenes = assay: Antibacterial activity against Streptococcus pyogenes ATCC 19615 after 18 hrs; format: functional; conditions: ATCC 19615, 18 h; summary of the method: as §2
[9] = Antibacterial activity against Salmonella enterica subspecies enterica serotype Pullorum OCC 273 after 18 hrs; format: functional, Salmonella enterica subsp. enterica serovar Pullorum; conditions: OCC 273, 18 h; summary of the method: as §1
Escherichia coli [10] = assay: Antibacterial activity against Escherichia coli OCC 122 after 18 hrs; format: functional; conditions: OCC 122, 18 h; summary of the method: as §1
Staphylococcus aureus [11] = assay: Antibacterial activity against Staphylococcus aureus OCC 104 after 18 hrs; format: functional; conditions: OCC 104, 18 h; summary of the method: as §1
Escherichia coli [12] = assay: Antibacterial activity against Escherichia coli NCTC 13216 after 18 hrs; format: functional; conditions: NCTC 13216, 18 h; summary of the method: as §1
[13] = Antibacterial activity against Salmonella enterica subspecies enterica serotype Infantis OCC 2133 after 18 hrs; format: functional, Salmonella enterica subsp. enterica serovar Infantis; conditions: OCC 2133, 18 h; summary of the method: as §1
Hafnia alvei = assay: Antibacterial activity against Hafnia alvei 13337 after 18 hrs; format: functional; conditions: Hafnia alvei, 13337, 18 h; summary of the method: as §1
Escherichia coli [14] = assay: Antibacterial activity against Escherichia coli ATCC 25922 after 18 hrs; format: functional; conditions: ATCC 25922, 18 h; summary of the method: as §1
Escherichia coli [15] = assay: Antibacterial activity against Escherichia coli ATCC 8739 after 18 hrs; format: functional; conditions: ATCC 8739, 18 h; summary of the method: as §1
Staphylococcus aureus [16] = assay: Antibacterial activity against Staphylococcus aureus OCC 106 after 18 hrs; format: functional; conditions: OCC 106, 18 h; summary of the method: as §1

- MIC (Klebsiella pneumoniae): 1 µg/mL (≈ 2.21 µM)
- MIC (Staphylococcus aureus [1]): 8 to 16 µg/mL (≈ 17.7 to 35.4 µM)
- MIC (Serratia marcescens): > 256 µg/mL
- MIC (Escherichia coli [2]): 16 to 64 µg/mL (≈ 35.4 to 142 µM)
- MIC [3]: 32 to 64 µg/mL (≈ 70.8 to 142 µM)
- MIC (Klebsiella aerogenes): 128 µg/mL (≈ 283 µM)
- MIC (Streptococcus viridans): > 256 µg/mL
- MIC (Cronobacter sakazakii): 128 µg/mL (≈ 283 µM)
- MIC (Staphylococcus aureus [4]): 8 to 16 µg/mL (≈ 17.7 to 35.4 µM)
- MIC [5]: 32 to 64 µg/mL (≈ 70.8 to 142 µM)
- MIC (Citrobacter freundii): 64 µg/mL (≈ 142 µM)
- MIC (Staphylococcus aureus [6]): 8 to 16 µg/mL (≈ 17.7 to 35.4 µM)
- MIC (Aeromonas hydrophila): > 256 µg/mL
- MIC (Escherichia hermannii): 32 µg/mL (≈ 70.8 µM)
- MIC (Salmonella typhimurium): 32 to 64 µg/mL (≈ 70.8 to 142 µM)
- MIC (Pseudomonas aeruginosa): > 256 µg/mL
- MIC [7]: 64 µg/mL (≈ 142 µM)
- MIC [8]: 32 to 64 µg/mL (≈ 70.8 to 142 µM)
- MIC (Streptococcus pneumoniae): 128 µg/mL (≈ 283 µM)
- MIC (Streptococcus pyogenes): 256 µg/mL (≈ 567 µM)
- MIC [9]: 32 to 64 µg/mL (≈ 70.8 to 142 µM)
- MIC (Escherichia coli [10]): 16 to 64 µg/mL (≈ 35.4 to 142 µM)
- MIC (Staphylococcus aureus [11]): 8 to 16 µg/mL (≈ 17.7 to 35.4 µM)
- MIC (Escherichia coli [12]): 16 to 64 µg/mL (≈ 35.4 to 142 µM)
- MIC [13]: 32 to 64 µg/mL (≈ 70.8 to 142 µM)
- MIC (Hafnia alvei): 16 µg/mL (≈ 35.4 µM)
- MIC (Escherichia coli [14]): 16 to 64 µg/mL (≈ 35.4 to 142 µM)
- MIC (Escherichia coli [15]): 16 to 64 µg/mL (≈ 35.4 to 142 µM)
- MIC (Staphylococcus aureus [16]): 8 to 16 µg/mL (≈ 17.7 to 35.4 µM)
SMILES: OC[C@H]1O[C@H](Oc2cc(Cl)ccc2Oc2ccc(Cl)cc2Cl)[C@H](O)[C@@H](O)[C@H]1O
